Measured values from ChEMBL document CHEMBL1833793 (Bioorg Med Chem Lett, 2011).
Calls of active or inactive are those of the source. The calls are words filed in the database; no cut-off is given here.

Columns and labels:
Rattus norvegicus [1] = species on record: Rattus norvegicus; test: Inhibition of food intake in rat after 24 hrs starvation; format: functional, organism-based
[2] = Drug uptake in brain of cPP-induced feeding rat model at 30 mg/kg, po after 2 hrs; format: ADME, organism-based; design: dose 30 mg/kg, route oral; conditions: read-out: Drug uptake
Procedure, shortened: (§1)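 Satellite rats (n = 2/dose) sampled each week alongside the cPP feeding test; Lu-series dosed po at 3, 10 or 30 mg/kg as suspension in 20% HP-β-cyclodextrin; plasma (ng/mL) and brain tissue (ng/g) levels taken at 1, 2, 4, 6 and 24 h post-dose; mean ± SD reported.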

[3] = Volume of distribution at steady state in Sprague-Dawley rat at 1 mg/kg, iv and 2 mg/kg, po by HPLC analysis; format: ADME, organism-based; conditions: in vivo, read-out: Vdss
Procedure, shortened: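 Male Sprague-Dawley rats (200–250 g, n = 2) with jugular and carotid cannulae, dosed 1 mg/kg iv and 2 mg/kg po in crossover after 24 h washout. Vehicle was 20% beta cyclodextrin, pH adjusted with methanesulfonic acid to give a solution. Automated serial blood sampling took 12 time points over 24 h. Plasma was quantified by HPLC-MS/MS, with noncompartmental analysis.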

[4] = Drug uptake in brain of cPP-induced feeding rat model at 3 mg/kg, po after 6 hrs; format: ADME, organism-based; design: dose 3 mg/kg, route oral; conditions: read-out: Drug uptake; procedure, shortened: as §1
[5] = Apparent permeability from basolateral to apical side of the human Caco2 cells; format: ADME, cell-based; conditions: Caco-2
[6] = target: T1, Neuropeptide Y receptor type 5 (Homo sapiens, UniProt Q15761); test: Antagonist activity at human NPY5 receptor assessed as calcium mobilization by FLIPR assay; format: functional
T1 sequence (Q15761 whole entry): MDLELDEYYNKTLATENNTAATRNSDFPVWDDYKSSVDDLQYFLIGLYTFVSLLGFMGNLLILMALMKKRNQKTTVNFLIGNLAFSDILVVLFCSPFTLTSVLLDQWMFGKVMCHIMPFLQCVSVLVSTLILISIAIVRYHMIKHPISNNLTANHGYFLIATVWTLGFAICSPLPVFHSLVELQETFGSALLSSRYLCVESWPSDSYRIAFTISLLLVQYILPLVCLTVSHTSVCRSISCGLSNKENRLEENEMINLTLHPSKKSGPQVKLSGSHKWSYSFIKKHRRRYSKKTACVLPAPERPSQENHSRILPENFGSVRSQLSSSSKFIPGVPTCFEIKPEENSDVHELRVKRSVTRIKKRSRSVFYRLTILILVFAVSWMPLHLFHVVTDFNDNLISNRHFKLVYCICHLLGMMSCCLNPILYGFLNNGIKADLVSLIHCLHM

[7] = Drug uptake in brain of cPP-induced feeding rat model at 10 mg/kg, po after 6 hrs; format: ADME, organism-based; design: dose 10 mg/kg, route oral; conditions: read-out: Drug uptake; procedure, shortened: as §1
[8] = Oral bioavailability in mouse at 2 mg/kg by HPLC analysis; format: ADME, organism-based; conditions: in vivo
[9] = Drug uptake in brain of cPP-induced feeding rat model at 3 mg/kg, po after 2 hrs; format: ADME, organism-based; design: dose 3 mg/kg, route oral; conditions: read-out: Drug uptake; procedure, shortened: as §1
[10] = Half life in Sprague-Dawley rat at 1 mg/kg, iv and 2 mg/kg, po by HPLC analysis; format: ADME, organism-based; conditions: in vivo
Procedure, shortened: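 Cannulated (jugular and carotid) male Sprague-Dawley rats, 200–250 g, n = 2; 1 mg/kg iv and 2 mg/kg po crossover after 24 h washout; dosed in 20% β-cyclodextrin pH-adjusted with methanesulfonic acid; 12 serial blood samples over 24 h; plasma by LC-MS/MS; noncompartmental analysis.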

Rattus norvegicus [11] = test: Antistress activity against chronic mild stress Sprague-Dawley rat model assessed as increase in sucrose consumption at 10 mg/kg, ip bid measured after 4 weeks; format: functional; conditions: route intraperitoneal
[12] = Plasma concentration in cPP-induced feeding rat model at 10 mg/kg, po after 1 hr; format: ADME, organism-based; design: dose 10 mg/kg, route oral; procedure, shortened: as §1
[13] = Plasma concentration in cPP-induced feeding rat model at 30 mg/kg, po after 2 hrs; format: ADME, organism-based; design: dose 30 mg/kg, route oral
Procedure, shortened: (§2)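 Satellite rats (n = 2/dose per week), cannulated in the lateral cerebral ventricle for the feeding study, dosed orally at 3, 10 or 30 mg/kg as a suspension in 20% HP-β-cyclodextrin. Plasma was sampled 1, 2, 4, 6 or 24 h after dosing, alongside i.c.v. cPP (0.6 nmol) feeding tests. Values are given as mean with SD.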

[14] = target: Voltage-gated inwardly rectifying potassium channel KCNH2 (Homo sapiens, UniProt Q12809); test: Inhibition of human ERG by patch-clamp assay
Cytochrome P450 2C9 = Cytochrome P450 2C9 (Homo sapiens, UniProt P11712); test: Inhibition of CYP2C9; format: ADME
[15] = Tmax in mouse at 1 mg/kg, iv and 2 mg/kg, po by HPLC analysis; format: ADME, organism-based; conditions: in vivo
[16] = Plasma concentration in cPP-induced feeding rat model at 30 mg/kg, po after 6 hrs; format: ADME, organism-based; design: dose 30 mg/kg, route oral; procedure, shortened: as §2
[17] = target: 5-hydroxytryptamine receptor 2B (Homo sapiens, UniProt P41595); test: Binding affinity to human 5HT2B receptor
[18] = Half life in mouse at 1 mg/kg, iv and 2 mg/kg, po by HPLC analysis; format: ADME, organism-based; conditions: in vivo
[19] = Drug uptake in brain of cPP-induced feeding rat model at 30 mg/kg, po after 1 hr; format: ADME, organism-based; design: dose 30 mg/kg, route oral; conditions: read-out: Drug uptake; procedure, shortened: as §1
Cytochrome P450 2C19 = Cytochrome P450 2C19 (Homo sapiens, UniProt P33261); test: Inhibition of CYP2C19; format: ADME
[20] = Plasma concentration in cPP-induced feeding rat model at 30 mg/kg, po after 4 hrs; format: ADME, organism-based; design: dose 30 mg/kg, route oral; procedure, shortened: as §2
[21] = Volume of distribution at steady state in mouse at 1 mg/kg, iv and 2 mg/kg, po by HPLC analysis; format: ADME, organism-based; conditions: in vivo, read-out: Vdss
Cytochrome P450 1A2 = target: T2, Cytochrome P450 1A2 (Homo sapiens, UniProt P05177); test: Inhibition of CYP1A2; format: ADME
T2 sequence (P05177 whole entry): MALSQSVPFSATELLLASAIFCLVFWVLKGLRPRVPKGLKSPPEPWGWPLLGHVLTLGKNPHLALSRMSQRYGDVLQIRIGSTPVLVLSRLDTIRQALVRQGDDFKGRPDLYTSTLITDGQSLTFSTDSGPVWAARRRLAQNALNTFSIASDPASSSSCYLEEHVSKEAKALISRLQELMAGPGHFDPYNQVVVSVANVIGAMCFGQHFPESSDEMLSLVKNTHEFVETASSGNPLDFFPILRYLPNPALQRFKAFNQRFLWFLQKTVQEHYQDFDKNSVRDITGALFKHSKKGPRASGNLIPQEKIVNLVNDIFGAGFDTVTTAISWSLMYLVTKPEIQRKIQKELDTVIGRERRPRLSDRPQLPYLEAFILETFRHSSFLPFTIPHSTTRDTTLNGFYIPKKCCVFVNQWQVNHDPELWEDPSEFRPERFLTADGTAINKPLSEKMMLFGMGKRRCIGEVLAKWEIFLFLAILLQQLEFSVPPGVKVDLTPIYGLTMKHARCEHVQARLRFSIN

[22] = Drug uptake in brain of cPP-induced feeding rat model at 3 mg/kg, po after 4 hrs; format: ADME, organism-based; design: dose 3 mg/kg, route oral; conditions: read-out: Drug uptake; procedure, shortened: as §1
[23] = target: T1, Neuropeptide Y receptor type 5; test: Binding affinity to human NPY5 receptor
[24] = Plasma concentration in rat at 10 mg/kg, po after 4 hrs; format: ADME, organism-based; design: dose 10 mg/kg, route oral
Procedure, shortened: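 Single oral dose of 10 mg/kg in rats, two animals. Plasma was sampled at 4 h and the two values averaged. LOQ 2 ng/mL.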

Sequence of Cytochrome P450 2C19 (P33261 whole entry): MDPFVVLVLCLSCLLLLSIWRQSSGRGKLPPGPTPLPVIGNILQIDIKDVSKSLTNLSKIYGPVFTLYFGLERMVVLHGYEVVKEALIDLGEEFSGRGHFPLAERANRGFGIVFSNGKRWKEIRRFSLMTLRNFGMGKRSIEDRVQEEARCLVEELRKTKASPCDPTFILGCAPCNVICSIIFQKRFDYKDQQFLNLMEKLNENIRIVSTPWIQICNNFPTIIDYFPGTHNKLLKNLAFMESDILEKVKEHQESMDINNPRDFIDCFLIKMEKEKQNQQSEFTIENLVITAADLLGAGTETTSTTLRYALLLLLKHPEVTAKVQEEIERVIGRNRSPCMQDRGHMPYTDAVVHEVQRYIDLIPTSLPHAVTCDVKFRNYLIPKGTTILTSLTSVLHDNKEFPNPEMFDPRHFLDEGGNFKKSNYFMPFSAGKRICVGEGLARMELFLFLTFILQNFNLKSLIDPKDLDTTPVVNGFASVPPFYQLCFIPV
Sequence of Cytochrome P450 2C9 (P11712 whole entry): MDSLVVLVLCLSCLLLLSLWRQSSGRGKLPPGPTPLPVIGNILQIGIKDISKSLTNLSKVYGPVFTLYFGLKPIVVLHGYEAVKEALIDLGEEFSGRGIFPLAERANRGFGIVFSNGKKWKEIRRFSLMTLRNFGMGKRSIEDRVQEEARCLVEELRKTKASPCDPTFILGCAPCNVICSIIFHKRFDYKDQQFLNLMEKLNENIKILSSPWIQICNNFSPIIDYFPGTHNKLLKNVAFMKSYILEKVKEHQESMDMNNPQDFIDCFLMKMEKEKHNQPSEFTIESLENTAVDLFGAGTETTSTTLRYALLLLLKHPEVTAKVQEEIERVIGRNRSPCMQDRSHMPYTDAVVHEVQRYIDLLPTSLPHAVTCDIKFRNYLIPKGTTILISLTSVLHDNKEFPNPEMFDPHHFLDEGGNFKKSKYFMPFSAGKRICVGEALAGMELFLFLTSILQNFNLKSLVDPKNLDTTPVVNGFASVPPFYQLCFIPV
Sequence of Voltage-gated inwardly rectifying potassium channel KCNH2 (Q12809 whole entry): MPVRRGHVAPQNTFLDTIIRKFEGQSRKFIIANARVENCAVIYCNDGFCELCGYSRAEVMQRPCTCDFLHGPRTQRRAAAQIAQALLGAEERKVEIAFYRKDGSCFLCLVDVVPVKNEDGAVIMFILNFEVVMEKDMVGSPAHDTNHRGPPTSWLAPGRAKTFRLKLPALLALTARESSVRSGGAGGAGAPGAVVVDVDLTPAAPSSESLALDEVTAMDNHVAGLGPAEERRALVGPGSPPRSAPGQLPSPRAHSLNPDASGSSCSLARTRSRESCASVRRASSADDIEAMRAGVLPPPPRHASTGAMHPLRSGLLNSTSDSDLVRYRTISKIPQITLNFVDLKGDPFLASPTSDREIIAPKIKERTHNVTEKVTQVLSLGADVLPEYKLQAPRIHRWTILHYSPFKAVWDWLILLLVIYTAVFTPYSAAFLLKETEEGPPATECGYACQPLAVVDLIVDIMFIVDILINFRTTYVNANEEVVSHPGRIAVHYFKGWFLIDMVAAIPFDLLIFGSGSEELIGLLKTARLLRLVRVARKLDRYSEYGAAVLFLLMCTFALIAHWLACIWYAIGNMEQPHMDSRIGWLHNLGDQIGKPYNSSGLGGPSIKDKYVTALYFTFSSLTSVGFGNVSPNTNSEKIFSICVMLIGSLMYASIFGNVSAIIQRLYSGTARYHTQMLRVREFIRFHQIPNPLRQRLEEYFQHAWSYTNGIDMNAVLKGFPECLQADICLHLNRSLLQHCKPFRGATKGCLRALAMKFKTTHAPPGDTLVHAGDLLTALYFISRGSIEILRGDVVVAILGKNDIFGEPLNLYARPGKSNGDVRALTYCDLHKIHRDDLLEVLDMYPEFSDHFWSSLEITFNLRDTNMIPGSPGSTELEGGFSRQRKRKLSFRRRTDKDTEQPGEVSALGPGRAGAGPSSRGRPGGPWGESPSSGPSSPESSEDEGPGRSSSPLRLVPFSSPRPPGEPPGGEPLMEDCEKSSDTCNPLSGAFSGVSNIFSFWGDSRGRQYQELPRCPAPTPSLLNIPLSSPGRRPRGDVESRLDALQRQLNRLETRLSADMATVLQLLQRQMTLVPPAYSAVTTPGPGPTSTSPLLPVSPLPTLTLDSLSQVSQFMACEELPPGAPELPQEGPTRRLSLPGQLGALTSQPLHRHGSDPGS
Sequence of 5-hydroxytryptamine receptor 2B (P41595 whole entry): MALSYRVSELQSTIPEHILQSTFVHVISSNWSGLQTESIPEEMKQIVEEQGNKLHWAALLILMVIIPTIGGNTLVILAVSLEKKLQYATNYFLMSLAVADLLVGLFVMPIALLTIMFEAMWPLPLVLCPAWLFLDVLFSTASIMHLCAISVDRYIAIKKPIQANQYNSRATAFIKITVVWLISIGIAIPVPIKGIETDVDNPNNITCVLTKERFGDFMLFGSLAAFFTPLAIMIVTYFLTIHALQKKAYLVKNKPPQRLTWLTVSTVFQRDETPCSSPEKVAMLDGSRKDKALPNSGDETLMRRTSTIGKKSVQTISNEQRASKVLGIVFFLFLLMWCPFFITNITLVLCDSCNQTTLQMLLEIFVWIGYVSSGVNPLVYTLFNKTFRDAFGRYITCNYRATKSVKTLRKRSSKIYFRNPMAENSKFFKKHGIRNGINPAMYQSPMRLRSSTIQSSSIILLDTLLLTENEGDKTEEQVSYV

CS(=O)(=O)NC[C@H]1CC[C@H](Nc2nc3c(s2)CCSc2ccccc2-3)CC1
inhibition (Rattus norvegicus [1]): inactive
concentration at 2 h [2]: 319 ng/g
Vd [3]: 3.3 L/kg
concentration at 6 h [4]: 30 ng/g
Papp B→A [5]: 40.4 ×10⁻⁶ cm/s
IC50 [6]: 1.8 nM
concentration at 6 h [7]: 124 ng/g
bioavailability [8]: 42%
concentration at 2 h [9]: 87 ng/g
half-life [10]: 6.3 h
Activity (Rattus norvegicus [11]): >10%
concentration at 1 h [12]: 159 ng/mL
concentration at 2 h [13]: 337 ng/mL
IC50 [14]: > 10000 nM
IC50 (Cytochrome P450 2C9): > 10000 nM
Tmax [15]: 1.3 h
concentration at 6 h [16]: 181 ng/mL
Ki [17]: 245 nM
half-life [18]: 8.2 h
concentration at 1 h [19]: 288 ng/g
IC50 (Cytochrome P450 2C19): > 10000 nM
concentration at 4 h [20]: 519 ng/mL
Vd [21]: 3.6 L/kg
IC50 (Cytochrome P450 1A2): > 10000 nM
concentration at 4 h [22]: 52 ng/g
Ki [23]: 1.5 nM
concentration at 4 h [24]: 320 ng/mL
